Laboratory results reported in ChEMBL document CHEMBL1926579, “N-Aryl-2-phenyl-2,3-dihydro-imidazo[1,2-b]pyrazole-1-carboxamides 7-substituted strongly inhibiting both fMLP-OMe- and IL-8-induced human neutrophil chemotaxis” (Eur J Med Chem, 2012).
The source made the active and inactive calls. No cut-off for these calls is given here.

Experiments:
[1] = Antiinflammatory activity in human neutrophils assessed as inhibition of fMLP-OMe-induced chemotaxis preincubated for 10 mins; assay type: functional, cell-based; conditions: Neutrophil
In short: (§1)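 Neutrophils from healthy donors' blood, isolated by dextran sedimentation, Ficoll–Paque centrifugation and hypotonic red-cell lysis, held in KRPG pH 7.4 at room temperature. Cells preincubated with compound 10 min. 48-well microchemotaxis chamber; compound in the upper compartment at 10^-12 to 10^-6 M in KRPG with 1 mg/mL BSA. Attractant in the lower compartment: fMLP-OMe 10 nM or CXCL8/IL8 1 nM.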

[2] = Antiinflammatory activity in human neutrophils assessed as inhibition of IL8-induced chemotaxis preincubated for 10 mins; assay type: functional, cell-based; conditions: Neutrophil; in short: as §1
Homo sapiens [3] = species: Homo sapiens; assay: Induction of Akt phosphorylation in fMLP-OMe-stimulated human neutrophils
Homo sapiens [4] = species: Homo sapiens; assay: Induction of Akt phosphorylation in IL8-stimulated human neutrophils

SMILES | IC50 [1] | IC50 [2] | Activity (Homo sapiens [3]) | Activity (Homo sapiens [4])
CCOC(=O)c1cnn2c1N(C(=O)Nc1ccc(F)cc1)C(c1ccccc1)C2 (stereo not drawn) | 10.3 nM | > 1000 nM | – | –
O=C(Nc1ccccc1)N1c2ccnn2CC1c1ccccc1 (stereo not drawn) | 4.8 nM | > 1000 nM | – | –
O=C(Nc1ccc(F)cc1)N1c2ccnn2CC1c1ccccc1 (stereo not drawn) | 95 nM | > 1000 nM | – | –
O=C(c1cnn2c1N(C(=O)Nc1cccc(F)c1)C(c1ccccc1)C2)N1CCCCC1 (stereo not drawn) | 5.5 nM | 1.2 nM | – | –
CCOC(=O)c1cnn2c1N(C(=O)Nc1ccccc1)C(c1ccccc1)C2 (stereo not drawn) | 98 nM | > 1000 nM | – | –
NC(=O)c1cnn2c1N(C(=O)Nc1ccccc1F)C(c1ccccc1)C2 (stereo not drawn) | > 1000 nM | 6.2 nM | – | –
O=C(NC1CC1)c1cnn2c1N(C(=O)Nc1ccccc1)C(c1ccccc1)C2 (stereo not drawn) | 123 nM | 13.2 nM | – | –
NC(=O)c1cnn2c1N(C(=O)Nc1ccc(F)cc1)C(c1ccccc1)C2 (stereo not drawn) | 11.4 nM | 484 nM | – | –
NC(=O)c1cnn2c1N(C(=O)Nc1cccc3ccccc13)C(c1ccccc1)C2 (stereo not drawn) | 110 nM | > 1000 nM | – | –
O=C(Nc1ccccc1F)N1c2ccnn2CC1c1ccccc1 (stereo not drawn) | 5.4 nM | > 1000 nM | – | –
O=C(NC1CC1)c1cnn2c1N(C(=O)Nc1cccc(F)c1)C(c1ccccc1)C2 (stereo not drawn) | 138 nM | > 1000 nM | – | –
O=C(c1cnn2c1N(C(=O)Nc1ccccc1)C(c1ccccc1)C2)N1CCCCC1 (stereo not drawn) | 980 nM | > 1000 nM | – | –
CCOC(=O)c1cnn2c1N(C(=O)Nc1cccc3ccccc13)C(c1ccccc1)C2 (stereo not drawn) | 13.8 nM | 206 nM | – | –
O=C(Nc1cccc2ccccc12)N1c2ccnn2CC1c1ccccc1 (stereo not drawn) | > 1000 nM | > 1000 nM | – | –
NC(=O)c1cnn2c1N(C(=O)Nc1cccc(F)c1)C(c1ccccc1)C2 (stereo not drawn) | 3.9 nM | 1.2 nM | inactive | inactive
CCOC(=O)c1cnn2c1N(C(=O)Nc1cccc(F)c1)C(c1ccccc1)C2 (stereo not drawn) | 9.2 nM | 111 nM | – | –
CCOC(=O)c1cnn2c1N(C(=O)Nc1ccccc1F)C(c1ccccc1)C2 (stereo not drawn) | 116 nM | 7.5 nM | – | –
O=C(Nc1cccc(F)c1)N1c2ccnn2CC1c1ccccc1 (stereo not drawn) | 12.1 nM | > 1000 nM | – | –
